Compound activity (PubChem)
Cav3 T inh: human Cav3.2 channel inhibition, primary screen; O95180; Cav3.2-expressing cells, Fluo-4 calcium fluorescence FDSS; stronger effect = lower value; B-score at 10 µM; 4% of 100,000 active;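 active means single-dose well whose peak fluorescence ratio is a statistical outlier from its plate by either plate-standardised score or position-corrected B-score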
CYP2C19 activ: cytochrome P450 2C19 (human) activation; P33261; recombinant CYP2C19, luciferin-H EGE luminescence; stronger effect = higher value; 0 = fully inhibited enzyme, 1 = untreated enzyme; activation factor at 5 µM; 96,000 tested, under 10 active;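 active means activation factor of at least 2 at 5 µM in the primary screen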
HIV Rev-RRE inh: HIV Rev-RRE protein-RNA interaction inhibition; AID 704; Rev peptide-RRE RNA binding, FRET; 0.79% of 97,000 active; P05866; inhibition, % at 8 µM;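 active means inhibition above the screen-wide mean plus 3 SD, cut at about 35% in these data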
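Test system – labelled RRE RNA duplex and labelled Rev peptide · Signal – fluorescein-to-Cy5 FRET, 480 nm excitation · Evaluation – % inhibition of FRET ratio versus controls · Benchmarks – DMSO low control, neomycin B high control · Incubation – 5 min RNA-compound premix plus 15 min binding step, 25 °C · Medium – HEPES pH 7.5 salt buffer with EDTA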
CYP2C9 inhib: inhibitors of human CYP2C9 | CYP2C9 Supersomes, luciferin-H conversion, luminescence | inhibition, % at 5 µM | P11712 | 20% of 96,000 active | AID 777;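 active means blocking of liver enzyme CYP2C9 beyond about 50% at 5 µM, limit read from the data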
CYP2C19 inhib: blocks human cytochrome P450 2C19. 21% of 96,000 active. inhibition, % at 5 µM. P33261. AID 778. CYP2C19 Supersomes, luciferin-H EGE luminescence, 30 min;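 active means CYP2C19 inhibition above a set limit at 5 µM in the primary screen, cut at about 50% in these data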
CYP2C9 act: activators of human CYP2C9; P11712; recombinant CYP2C9, luciferin-H conversion, luminescence; stronger effect = higher value; factor 1 = untreated enzyme, 0 = blocked; activation factor at 5 µM; 1.4% of 96,000 active;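 active means activation factor of 2 or more for CYP2C9 at a 5 µM dose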
Large screens that a line does not name were inactive. Compounds with a hit are over-represented: about 27% of the library has one in this group of screens.

CC(=O)c1c(C)n(-c2ccccc2)c2ccc(OCC(O)CN3CCOCC3)cc12 (configuration not stated)	CYP2C9 inhib 67.8, CYP2C19 inhib 77.4
CC1=C(C(=O)Nc2ccccc2)C(c2ccc(C(C)C)cc2)N2C(=O)CSC2=N1 (configuration not stated)	none
CCCCC(=O)Nc1ccnc(-c2cccnc2)n1	CYP2C9 inhib 76, CYP2C19 inhib 98
C=C(C)CN(CC)C(=O)CSc1nc2ncc(Cl)cc2[nH]1	CYP2C19 inhib 92
CCc1ccc(C2=NN(S(C)(=O)=O)C(c3cccs3)C2)cc1 (configuration not stated)	CYP2C19 inhib 55.8
O=C(CSc1ncnc2sc3c(c12)CCCC3)c1ccco1	none (no result: Cav3 T inh)
c1ccc(OCCSc2nnnn2-c2ccccc2)cc1	Cav3 T inh -6
Cc1cc(NC(=O)COc2nnc(-c3ccccc3)c3ccccc23)no1	CYP2C9 inhib 63.3, CYP2C19 inhib 52.3
CC1CCc2nn(CC(=O)NC3CCCC3)cc2C1 (configuration not stated)	CYP2C19 inhib 59
O=C(NC1=NC2CCCCC2N1)c1ccccc1 (configuration not stated)	none
Cc1cccc(-c2nc(NCCCN3CCOCC3)c3ccccc3n2)c1	CYP2C9 inhib 84, CYP2C19 inhib 60
CC(Nc1cccc2ccccc12)C(=O)N/N=C/c1ccccn1 (configuration not stated)	CYP2C19 inhib 86
COc1cccc(C(=O)OCCN2C(=O)c3ccccc3C2=O)c1OC	CYP2C19 inhib 90
O=C(CC(c1ccc(F)cc1)c1ccco1)N1CCCC1 (configuration not stated)	CYP2C19 inhib 78 (no result: HIV Rev-RRE inh)
O=C(CSc1nc(N2CCCCC2)nc(N2CCCCC2)n1)NC1CCCCC1	none (no result: Cav3 T inh, CYP2C19 activ, CYP2C9 inhib, CYP2C19 inhib, CYP2C9 act)
Cn1c(SCC(=O)NC(c2ccccc2)c2ccccc2)nnc1-c1cccs1	none
CCOC(=O)CNC(=O)Nc1nnc(-c2ccc(OCC)cc2)o1	none (no result: HIV Rev-RRE inh)
Cc1cccc2cc(CN(Cc3cccs3)Cc3nnnn3Cc3ccccc3)c(=O)[nH]c12	CYP2C19 inhib 64.7 (no result: Cav3 T inh)
CCCCOc1ccc2c(C)cc(=O)oc2c1OCCCC	none (no result: CYP2C19 activ, CYP2C9 inhib, CYP2C19 inhib, CYP2C9 act)
COC(=O)c1ccc(COc2cccc(OC)c2)o1	none
COc1ccccc1NC(=O)COc1ccc(Br)cc1CO	CYP2C19 inhib 55
CC(=O)Nc1cccc(-c2csc(Nc3cc(C)ccn3)n2)c1	none
Nc1ccc(-n2nncc2-c2ccc(Cl)cc2)cc1	CYP2C9 inhib 57.4, CYP2C19 inhib 64.5
CCCc1nnc2n1N=C(c1ccc(OC)c(OC)c1)CS2	none (no result: CYP2C19 activ, CYP2C9 inhib, CYP2C19 inhib, CYP2C9 act)
CC1(C)C(=O)OC(c2cccs2)C(C)(C)C1=O (configuration not stated)	CYP2C19 inhib 71
Fc1ccc(CNc2nc3ccccc3n3cnnc23)cc1	none
O=C(CCn1[nH]c(=O)c2ccccc2c1=O)OC1CCCCC1	CYP2C19 inhib 80.7
Cc1ccc(NC(=O)CCSc2nc(C)cc(C)n2)cc1	none
CC(=O)Nc1cc(OC(=O)c2ccco2)cc(OC(=O)c2ccco2)c1	CYP2C9 inhib 66
CCOc1ccccc1NC(=O)CSc1nccn1-c1ccccc1	CYP2C19 inhib 67, CYP2C9 act 2.4 (no result: Cav3 T inh, HIV Rev-RRE inh)
Cc1ccc(C(=O)NC(C)(COc2nonc2C)COc2nonc2C)cc1	CYP2C9 inhib 72, CYP2C19 inhib 94
Cc1cc2c(cc1C)N(C(=O)CSc1nncn1C)C(C)(C)c1ssc(=S)c1-2	none (no result: CYP2C19 activ, CYP2C9 inhib, CYP2C19 inhib, CYP2C9 act)
CCCCNC(=O)C(=O)NC(C)CCc1ccccc1 (configuration not stated)	none (no result: Cav3 T inh)
O=C(NCc1ccccc1)C1(C(F)(F)F)C/C(=C\CCO)CCCO1 (configuration not stated)	none (no result: CYP2C19 activ, HIV Rev-RRE inh, CYP2C9 inhib, CYP2C19 inhib, CYP2C9 act)
O=c1oc2ccccc2cc1-c1nc(-c2cccs2)cs1	HIV Rev-RRE inh 62
CCC(C)NC(=O)CSc1nc2ccsc2c(=O)n1NC(=O)c1ccccc1 (configuration not stated)	none
